Many of the other results were omitted from the sample, so hits are more common in it than they were.
GSK3beta inhib: inhibitors of human GSK3beta kinase; GST-GSK3beta kinase, ADP-Glo luminescence, 60 min; active compounds read low; 0.038% of 300,000 active; activity score (negative = inhibition), % at 10 µM; P49841;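 active means more than half of replicate wells score below -50%, meaning over 50% inhibition versus plate controls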;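 further: 0% = median DMSO wells and -100% = median GW8510 positive control wells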
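Test system – GST-tagged human GSK3beta kinase, cell-free · Incubation – 60 min enzyme reaction, room temperature · Signal – ADP-Glo luminescence · Also added – peptide substrate and ATP at 25 µM · Controls – DMSO neutral wells and GW8510 at 20 µM as positive · Buffer or medium – Tris/MgCl2 kinase buffer · Measure – Luminescence-derived activity versus plate DMSO and GW8510 wells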
DYRK1A inh: blocks rat Dyrk1A kinase activity; Q63470; ADP-Glo luminescence, NFATc1 peptide; inhibition, % at 12.5 µM; 0.43% of 310,000 active; AID 504441; in the data active means inhibition above about 50%;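 further: plate controls were vehicle with enzyme for no effect and no enzyme for full effect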
STK33 inh: human STK33 kinase inhibition. Q9BYT3. purified STK33, MBP phosphorylation, ADP-Glo luminescence. inhibition, % at 10 µM. 0.073% of 320,000 active. AID 2661;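 active means inhibition at or above 25%, using the most active replicate where run in duplicate; inactive means inhibition below 25%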
GSK3A inh: blocks human GSK-3 alpha kinase; P49840; ADP-Glo luminescence, 60 min; inhibition, % at 10 µM; 0.1% of 320,000 active; AID 2650;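 active means more than half of replicates show inhibition above 20%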;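 further: GST-tagged GSK-3 alpha with peptide substrate and 25 µM ATP; 0% = DMSO neutral wells and 100% = GW8510 positive control wells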
Target sequence (P49840 whole entry, looked up): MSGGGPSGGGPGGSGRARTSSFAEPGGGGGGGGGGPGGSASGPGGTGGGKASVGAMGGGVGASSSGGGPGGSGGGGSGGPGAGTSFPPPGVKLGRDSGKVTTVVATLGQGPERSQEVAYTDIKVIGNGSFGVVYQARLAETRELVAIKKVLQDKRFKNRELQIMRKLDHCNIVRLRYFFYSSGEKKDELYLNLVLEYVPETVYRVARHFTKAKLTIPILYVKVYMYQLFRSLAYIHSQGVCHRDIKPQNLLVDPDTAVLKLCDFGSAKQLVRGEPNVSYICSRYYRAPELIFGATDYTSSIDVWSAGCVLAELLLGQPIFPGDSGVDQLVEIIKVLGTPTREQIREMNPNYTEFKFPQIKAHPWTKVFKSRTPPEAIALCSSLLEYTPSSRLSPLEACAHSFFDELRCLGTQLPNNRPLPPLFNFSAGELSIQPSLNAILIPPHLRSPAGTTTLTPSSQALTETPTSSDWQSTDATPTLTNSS
Active calls of the source: *; x = no result given.

SMILES	GSK3beta inhib	DYRK1A inh	STK33 inh	GSK3A inh
Oc1c(Br)cc(/C=N/n2c(-c3ccccc3)n[nH]c2=S)cc1Br	-2	1	-12	5
Oc1cc(O)cc(/C=C/c2ccc(O)c(O)c2)c1	x	69*	50*	28
Cn1c(SCc2ccc(C(C)(C)C)cc2)nnc1C1COc2ccccc2O1 (configuration not stated)	3	x	1	-2
Cc1cccc(Nc2nc(NCCCN3CCOCC3)nc(N)c2[N+](=O)[O-])c1	-74*	x	5	75*
Cc1cc(C=C2C(=O)c3ccccc3C2=O)c(C)n1-c1ccc(C(=O)O)cc1	0	-4	32*	2
Cc1cc(-n2cnnn2)cc(C)c1S(=O)(=O)NCCOc1ccccc1	0	1	x	x
COc1ccc(-c2nc(-c3ccccn3)no2)cc1	-20	35	29*	33
COC(=O)c1nnn(-c2nonc2N)c1CN1CCc2ccccc21	-6	5	-2	64*
COc1ccc(C(=O)c2oc3ccc(OC)cc3c2N)cc1	-1	-4	0	-1
CC(C)NC(=O)Nc1cccc2c1O[C@H](CN(C)C(=O)NC1CCCCC1)[C@@H](C)CN([C@H](C)CO)C2=O	x	9	-1	-3
CN(C)/C=C/C(=O)c1ccc2noc(-c3cccc(F)c3)c2c1	4	19	35*	3
Cc1cc(C=C2C(=O)c3ccccc3C2=O)c(C)n1-c1cccc(C(=O)O)c1	-1	21	43*	-1
COc1ccc(OCC(=O)OCC(=O)Nc2ccc3[nH]c(=O)[nH]c3c2)cc1	x	6	0	-1
Cc1ccccc1NC1=C/C(=N\S(=O)(=O)c2cccs2)c2ccccc2C1=O	-1	2	0	x
CCCCCCCCCC[N+](C)(C)CC/C=C1/c2ccccc2Sc2ccc(Cl)cc21	-6	-4	32*	5
c1cncc(-c2nc(-c3cccs3)cs2)c1	-8	30	2	1
Cn1c(SCc2nnc(-c3ccc(F)cc3)o2)nnc1C1COc2ccccc2O1 (configuration not stated)	-44	12	-1	60*
CSc1nc(NCc2ccco2)c2c3c(sc2n1)CN(C)CC3	-17	x	4	30
Cc1nc(CCNC(=O)C2CCC(=O)N(Cc3ccc(Cl)cc3)C2)sc1C (configuration not stated)	-3	x	x	x
O=C(O)C(=O)Nc1nc(-c2ccc3c(c2)OCCO3)cs1	3	-6	1	6
C#CCOCCOCCOCCNc1nc(N2CCN(C(=O)[C@H]([C@@H](C)CC)n3cc([C@@H](N)CC(C)C)nn3)CC2)nc(N2CCN(C(=O)[C@H]([C@@H](C)CC)n3cc([C@@H](N)CC(C)C)nn3)CC2)n1	-5	6	1	7
CC(=O)OC[C@H]1O[C@@H](Oc2cc(O)cc3oc(-c4ccc(O)cc4)cc(=O)c23)[C@H](O[C@@H]2O[C@@H](C)[C@H](O)[C@@H](O)[C@H]2O)[C@@H](O)[C@@H]1O	x	8	6	-1
COc1ccc(C2(C#N)CCC(=O)N2c2ccccc2)cc1 (configuration not stated)	0	-3	-4	-1
Cc1c(CN(C)C)c2c(n1C)C(=O)c1ccc(Br)cc1-2	-37	36	1	55*
COCCn1c(SCC(=O)Nc2ccc(Cl)cn2)nc2ccccc21	-76*	-3	-1	13
SMILES	GSK3beta inhib	DYRK1A inh	STK33 inh	GSK3A inh
Brc1cccc(CSc2nnc(-c3ccncc3)o2)c1	-70*	26	2	59*
CCN(CC)Cc1c(C(=O)N/N=C/c2ccccn2)nnn1-c1nonc1N	-54*	-6	1	60*
COc1ccccc1-c1sc2ccccc2c1-c1ccc(O)cc1	x	1	0	-3
CCCN1C=CC(=C2C(=O)c3ccccc3C2=O)C=C1	0	37	31*	10
COc1ccc(S(=O)(=O)N2CCCCCC2)cc1C(=O)Nc1ccc(C(=O)N(C)C)cc1	x	3	x	x
Cc1n[nH]c(C)c1N=Nc1ccc(Br)cc1	1	34	3	2
Cc1ccc2c(c1)C(c1ccccc1)N(C(=O)c1ccc(Br)cc1)CC(=O)N2 (configuration not stated)	-1	-4	0	-2
NC(=O)c1ccsc1NC(=O)COC(=O)c1cnccn1	x	8	0	11
CCOC(=O)Cc1nnc(NC(=O)COc2ccc(C)cc2)s1	-1	3	27*	0
c1ccc(Nc2ccnc(Nc3ccccc3)n2)cc1	0	38	36*	14
CN(c1ncnc(N)c1[N+](=O)[O-])C1CCS(=O)(=O)C1 (configuration not stated)	-37	16	-1	55*
COc1ccc(-c2oc3ncnc(NCCCN(C)C)c3c2-c2ccc(OC)cc2)cc1	-4	-3	38*	5

Assay outcomes from PubChem BioAssay.
